Test results as given in the RNAGym collection of RNA variant scans (doi:10.1126/science.aae0568).
This sample holds only a part of the variants without activity.

B1: tRNA (parent)
chain: GUUCCGUUGGCGUAAUGGUAACGCGUCUCCCUCCUAAGGAGAAGACUGCGGGUUCGAGUCCCGUACGGAACG

Variants of: B1
Experiment: yeast fitness relative to wild type (ratio to wild type); higher = fitter; tRNA-Arg(CCU), competitive growth, 37 C, YPD
Method in brief: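 For this measurement, the tRNA-Arg(CCU) gene was varied by chemical synthesis at a 3% per-site mutation rate across 69 sites, and each variant was placed at the native genomic locus in Saccharomyces cerevisiae. The pooled strains went through a 24-hour competition in YPD at 37°C in six parallel replicates, with amplicons from start and end populations read by 100-nucleotide paired-end sequencing. Darwinian fitness relative to wild type followed from the change in each genotype's frequency. Genotypes needed ≥ 100 starting reads, and estimates < 0.5 were set to 0.5.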

Variant | yeast fitness
GUUCCGUUGGCGUAAAGGUAACGCGUCUCCCUCCUAAGGAGACGACUGCGGGUUCGAGUCCCGUACGGAACG [U16A A43C] | 0.906
GUUCCGUUGGCGUAAAGGUAGCGCGUGUCCCUCCUAAGGAGAAGACUGCGGGUUCGAGUCCCGUACGCAACG [U16A A21G C27G G68C] | ≤ 0.5
GUUCCGUUGGCGUAUUGGUAACGCGUCUCCCACCUAAGGAGAAGACUGCAAGUUCCAGUCGUGUACGGAACG [A15U U32A G50A G51A G56C C61G C62U] | ≤ 0.5
GUUCCGUUGGCGUAAAGGUAACGUGUCUCCCUCAUAAGGAGAAGACUGCGGGUUCGAGUCCCGUGCAGAACG [U16A C24U C34A A65G G67A] | ≤ 0.5
GUUCCGUUGGCGUAUUGGUAACGCGUCUCCCUCCUAAGGAGAAGACUGCGGGUACGAGUCCCGUACGGAACG [A15U U54A] | 0.53
GUUCCGUUGGCGUAUUGGUAACGCGUCUCCCUCCAAAGGAGAAGACUGCCGGUUCGAGUCCCGUCCGGAACG [A15U U35A G50C A65C] | ≤ 0.5
GUUCCGUUGGCGUAAAGGUAUCGCGUCUCCCUCCUAAGGAGUAGACUGCGGGUUCGAGUCCCGUACGGAACG [U16A A21U A42U] | 0.591
GUUCCGUUGGCGUAUUGGGAACGCGUAACCCUCCUAAGGAGAAGACUGCGGGUUCGAGUCCCGUACGGAACG [A15U U19G C27A U28A] | 0.578
GUUCCGUUGGCGUAUUGGUAACGCGUCUCCCAGCUAAGGAGAAGACUGCGGGAUCGAGUCCCGUACGGAACG [A15U U32A C33G U53A] | ≤ 0.5
GUUCCGUUGGCGUAAAGGUAACGCGUCUCCCUCCUAAGGAGCAGACUGCGGGUUCGAGUCCCGUACGGAACG [U16A A42C] | 0.854
GUUCCGUUGGCGUAAAGGUAACGCGUCUCCCUCCUAUGGAGAAGACUGCGGGUUCGAGUCCCGUACGGAACG [U16A A37U] | 0.739
GUUCCGUUGGCGUAAAGGUAACGCGUCUCCCUCCUAGGGAGAAGACUGCGGGUUCGAGUCCCGUACGGAACG [U16A A37G] | 0.79
GUUCCGUUGGCGUAAAGGUAACGCGUCUCCCUCCUUAGGAGAAGAAUGCGGGUUCGAGUCCCGUACGGAACG [U16A A36U C46A] | ≤ 0.5
GUUCCGUUGGCGUAAAGGUAACGGGUCUCCCUCCUAAGGAGAAGAUUGCCGGUUUGUGUCCGGUACGGAUCG [U16A C24G C46U G50C C55U A57U C62G A70U] | ≤ 0.5
GUUCCGUUGGCGUAAAGGUAAUGCGCCUCCCUCCUAAGGAGAAGACUGCGGGUUCGAGUCCCGUACAGAACG [U16A C22U U26C G67A] | ≤ 0.5
GUUCCGUUGGCGUAAAGGUAACGCGUCUCCCUCCUAAGGAGAAGACUGCGGGUUCGUGUCCCGUAUGGAACG [U16A A57U C66U] | 0.528
GUUCCGUUGGCGUAAAGGUAACGCGUCUCCCUCCUACGGAGAAGACUGCGGGUUUGAGUCCCGUACGGAACG [U16A A37C C55U] | ≤ 0.5
GUUCCGUUGGCGUAAAGGUAGCGCGUGUCCCUCCUAAGGAGAAGAUUGCGGGUUCGAGUCCCGUACGGAACG [U16A A21G C27G C46U] | 0.566
GUUCCGUUGGCGUAAAGGUAACGCGUCUCCCUCCUAAGGAGAAGACUGCGGGUUCGAGUCCCGUACGGAUCG [U16A A70U] | 1.03

Variant | yeast fitness
GUUCCGUUGGCGUAAAGGUAACGCGUCUCCCUCCUAAGGAGAAGACUGCGGGUUCGAGUCCCGUACGGACCG [U16A A70C] | 0.897
GUUCCGUUGGCGUAAAGGUAACGUGUCUCCCUCCUAAGGAGAAGACUGCGGGUUCGAGUCCCGUACGGAACG [U16A C24U] | 1.06
GUUCCGUUGGCGUAAAGGUUACGCGUCUCCCUCCCAAGCAGCAGACUACGGGUUCGAGUCCCGUACGGAACG [U16A A20U U35C G39C A42C G48A] | ≤ 0.5
GUUCCGUUGGCGUAUUGGUAACGCGUCUCCCACCUAAGGAGAAAACUGCGGGUUCGAGUCCCGUCCGGAACG [A15U U32A G44A A65C] | ≤ 0.5
GUUCCGUUGGCGUAAAGGUAACGCGUCUCCCUCCUUAGGAGAAGACUGCGGGUUCGAGUCCCGUACGGAACG [U16A A36U] | 0.552
GUUCCGUUGGCGUAAAGGUGACGCGUCUCCCUCUUAAGGAGAAGACUGCGGGUUCCAGUCCCGUACGGAACG [U16A A20G C34U G56C] | 0.509
GUUCCGUUGGCGUAUUGGUAACGCGUCUCCCUCCUAAGGAGAAGACUGCGGGAUCGAGUCCAGUACGGAACG [A15U U53A C62A] | ≤ 0.5
GUUCCGUUGGCGUAAAGGUAUCCCGUCUCCCUCCUAAGGAGAAGACCGCGGGUUCGAGUCCCGUACGGAACG [U16A A21U G23C U47C] | ≤ 0.5
GUUCCGUUGGCGUAAAGGUAACGCGUCUCCCUCCUAAGGAGAUGACUGCGGGUUCGAGUCCGGUAAGGCACG [U16A A43U C62G C66A A69C] | ≤ 0.5
GUUCCGUUGGCGUAAAGGUAACGUGUCUACCUCCUAAGGAGAAGACUGCGGGUUCGAGUCCCGUACGGAACG [U16A C24U C29A] | 0.57
GUUCCGUUGGCGUAUUGGUAACGCGACUCCCUCCUAAGGAGAAGACUGCGGGUUAGAGUCCCGUACGGACCG [A15U U26A C55A A70C] | ≤ 0.5
GUUCCGUUGGCGUAAAGGUAACGCGUCUCCCUCCUAAGGGGAAGACUGCGGGUUCGAGUCCCGUACGGAACG [U16A A40G] | 0.913
GUUCCGUUGGCGUAAAGGUAACGCGUCUCCCUCCUAGGGAGAAAACUGCGGGUUCGAGUCCCGUACGGUACG [U16A A37G G44A A69U] | ≤ 0.5
GUUCCGUUGGCGUAAAGGUAGCGCGUCUCCCUCAUAAGGAGAAGACUGGGGGUUCGAGUCCUGUACGGAACG [U16A A21G C34A C49G C62U] | ≤ 0.5
GUUCCGUUGGCGUAAAGGUGACGCGUCUGUCUCCUAAGGUGAAGACUGCGGGUUCGAGUCCCGUACGGAGCG [U16A A20G C29G C30U A40U A70G] | ≤ 0.5
GUUCCGUUGGCGUAUUGGUAACGCGACUGCCUCCUAAGGAGAAGACUGCAGGUUCGAGUCGCCUACGGAACG [A15U U26A C29G G50A C61G G63C] | 0.57
GUUCCGUUGGCGUAAAGGUAAUGCGCCUCCCUCCUAAGGAGAAGACUGCGGGUGCGAGUCCCGUGAGGAACG [U16A C22U U26C U54G A65G C66A] | ≤ 0.5
GUUCCGUUGGCGUAUUGGUAACGCGUCUCCCUCCUAAGGAGAAGACAGCGGGUUCGUGUCCCGUACGGAACG [A15U U47A A57U] | 0.719
GUUCCGUUGGCGUAUUGGUAACGCGUCUCCCUCCUAAGGAGAAGACGGCGGGUUCGCGUCCCGUACGGAACG [A15U U47G A57C] | ≤ 0.5
